Measured values reported in paper PMC5873441 (Diabetes, Obesity & Metabolism, 2018).
Like-named read-outs stand apart in the source and are kept apart here.

What was measured:
[1] = format: in vivo, human
Summary of the method: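 Adults with normal hepatic function or mild, moderate or severe impairment (Child–Pugh), matched for age, sex and weight, each got one 0.5 mg s.c. thigh injection by pen. Plasma was sampled from pre-dose to 840 h and stored at −20°C. Proteins were precipitated, then LC‐MS/MS (0.729–60.8 nmol/L, analogue internal standard). AUC by non-compartmental methods; CL/F = dose/AUC0‐∞. Group ratios vs normal, with 90% CI.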

plasma protein (albumin) = format: in vitro ADME, human; settings: surface plasmon resonance, in vitro on blood samples taken prior to dosing; across all hepatic function groups
[2] = Safety and tolerability of a single 0.5 mg dose; format: in vivo, human; settings: single s.c. 0.5 mg
Summary of the method: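 After one 0.5 mg s.c. thigh dose, participants stayed in-house ≥5 days, then had visits on days 7, 8, 15, 22 and 29 and follow-up on day 36. Monitoring covered adverse events, hypoglycaemic episodes, haematology, biochemistry (amylase, lipase), coagulation, calcitonin, urinalysis, vital signs, physical examination, ECG and fasting plasma glucose.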

[3] = cited from earlier work
[4] = human, single s.c. 0.5 mg, mild hepatic impairment, n = 8

CC[C@H](C)[C@H](NC(=O)[C@H](Cc1ccccc1)NC(=O)[C@H](CCC(=O)O)NC(=O)[C@H](CCCCNC(=O)COCCOCCNC(=O)COCCOCCNC(=O)CC[C@H](NC(=O)CCCCCCCCCCCCCCCCC(=O)O)C(=O)O)NC(=O)[C@H](C)NC(=O)[C@H](C)NC(=O)[C@H](CCC(N)=O)NC(=O)CNC(=O)[C@H](CCC(=O)O)NC(=O)[C@H](CC(C)C)NC(=O)[C@H](Cc1ccc(O)cc1)NC(=O)[C@H](CO)NC(=O)[C@H](CO)NC(=O)[C@@H](NC(=O)[C@H](CC(=O)O)NC(=O)[C@H](CO)NC(=O)[C@@H](NC(=O)[C@H](Cc1ccccc1)NC(=O)[C@@H](NC(=O)CNC(=O)[C@H](CCC(=O)O)NC(=O)C(C)(C)NC(=O)[C@@H](N)Cc1cnc[nH]1)[C@@H](C)O)[C@@H](C)O)C(C)C)C(=O)N[C@@H](C)C(=O)N[C@@H](Cc1c[nH]c2ccccc12)C(=O)N[C@@H](CC(C)C)C(=O)N[C@H](C(=O)N[C@@H](CCCNC(=N)N)C(=O)NCC(=O)N[C@@H](CCCNC(=N)N)C(=O)NCC(=O)O)C(C)C [semaglutide]
AUC0‐last, ER (90% CI) vs no impairment ([1]; estimated ratio mild impairment/no impairment): 0.96 (0.76, 1.20)
Cmax, ER (90% CI) vs no impairment ([1]; estimated ratio mild impairment/normal function): 0.99 (0.80, 1.23)
AUC0‐∞, ER (90% CI) vs no impairment ([1]; estimated ratio mild impairment/normal function, single s.c. 0.5 mg): 0.95 (0.77, 1.16)
AUC0‐last, ER (90% CI) vs no impairment ([1]; estimated ratio moderate impairment/no impairment): 1.03 (0.92, 1.15)
Cmax, ER (90% CI) vs no impairment ([1]; estimated ratio moderate impairment/normal function): 1.02 (0.88, 1.18)
AUC0‐∞, ER (90% CI) vs no impairment ([1]; estimated ratio moderate impairment/normal function, single s.c. 0.5 mg): 1.02 (0.93, 1.12)
AUC0‐last, ER (90% CI) vs no impairment ([1]; estimated ratio severe impairment/no impairment): 0.93 (0.77, 1.13)
Cmax, ER (90% CI) vs no impairment ([1]; estimated ratio severe impairment/normal function): 1.15 (0.89, 1.48)
AUC0‐∞, ER (90% CI) vs no impairment ([1]; estimated ratio severe impairment/normal function, single s.c. 0.5 mg): 0.97 (0.84, 1.12)
AUC0‐last, estimated mean ([1]; human, single s.c. 0.5 mg, plasma LC-MS/MS, no hepatic impairment, n = 18): 2731 nmol^×h/L
AUC0‐last, estimated mean [1, 4]: 2621 nmol^×h/L
Tmax, median [1, 4]: 65.9 h
AUC0‐last, estimated mean ([1]; human, single s.c. 0.5 mg, moderate hepatic impairment, n = 10): 2807 nmol^×h/L
AUC0‐last, estimated mean ([1]; human, single s.c. 0.5 mg, severe hepatic impairment, n = 7): 2539 nmol^×h/L
CL/F, geometric mean (CV) ([1]; total apparent clearance, CV in %, severe hepatic impairment, n = 7): 0.043 (10.0) L/h
median fraction of unbound semaglutide (plasma protein (albumin)): < 1%
serious adverse events or events leading to participant withdrawal ([2]; all groups): No serious adverse events
severe hypoglycaemic episodes ([2]; all groups): No severe hypoglycaemic episodes
changes in vital signs, clinical laboratory assessments, physical examination or ECG ([2]; normal or impaired hepatic function): No clinically relevant changes
exposure in people with renal impairment vs normal renal function ([3]; after adjusting for specific baseline characteristics): comparable
administered dose excreted in urine as intact semaglutide ([3]; human, radioactive‐labelled compound): 3.1%
